Most compounds without a hit are left out; they make up all but 3.4% or so of the library.
TAAR1 antag: human TAAR1 antagonism. Q96RJ0. CHO RD-HGA16 TAAR1, Fluo-8 calcium fluorescence, antagonist. inhibition, % at 3 µM. 1.5% of 360,000 active. AID 624466;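 active = inhibition above a per-plate cutoff, the mean inhibition of test compounds on that plate plus 3 SD, cut at about 49% in these data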;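 also: 0% = DMSO plus EC80 beta-PEA response and 100% = DMSO alone without agonist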
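Test system: RD-HGA16 CHO cells with stable hTAAR1 and Gα16 / Probe or stimulus: EC80 β-phenethylamine stimulus / Times: seeding 17-24 h prior, 75-min 37 °C, 30-min RT dye loading / Detection: Fluo-8 calcium-sensitive fluorescence / Read-out basis: % inhibition scaled between DMSO and EC80 PEA controls / Repeats: singlicate, one well per test compound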
GPR7 antagonist: antagonists of human GPR7 (neuropeptides B/W receptor 1). P48145. GPR7-expressing cells, fluorescence antagonist assay. inhibition, % at 4.4 µM. 1.1% of 290,000 active. AID 1861; in the data active = inhibition above about 16%, passing the limit was not always enough;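 also: cells stimulated with the agonist NPW; 0% = agonist with vehicle and 100% = vehicle without agonist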
TRPML3 agonist: agonists of human TRPML3 channel. Q8TDD5. HEK293 TRPML3-YFP, Fluo-8 calcium fluorescence; 100% = the carbachol control signal. activation, % at 3 µM. 0.29% of 220,000 active;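 active = activation above its plate's cutoff, the mean activation of the plate's test wells plus 3 SD, cut at about 12% in these data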;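 also: 0% = DMSO only wells and 100% = carbachol wells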
Target sequence (Q8TDD5 whole entry, looked up): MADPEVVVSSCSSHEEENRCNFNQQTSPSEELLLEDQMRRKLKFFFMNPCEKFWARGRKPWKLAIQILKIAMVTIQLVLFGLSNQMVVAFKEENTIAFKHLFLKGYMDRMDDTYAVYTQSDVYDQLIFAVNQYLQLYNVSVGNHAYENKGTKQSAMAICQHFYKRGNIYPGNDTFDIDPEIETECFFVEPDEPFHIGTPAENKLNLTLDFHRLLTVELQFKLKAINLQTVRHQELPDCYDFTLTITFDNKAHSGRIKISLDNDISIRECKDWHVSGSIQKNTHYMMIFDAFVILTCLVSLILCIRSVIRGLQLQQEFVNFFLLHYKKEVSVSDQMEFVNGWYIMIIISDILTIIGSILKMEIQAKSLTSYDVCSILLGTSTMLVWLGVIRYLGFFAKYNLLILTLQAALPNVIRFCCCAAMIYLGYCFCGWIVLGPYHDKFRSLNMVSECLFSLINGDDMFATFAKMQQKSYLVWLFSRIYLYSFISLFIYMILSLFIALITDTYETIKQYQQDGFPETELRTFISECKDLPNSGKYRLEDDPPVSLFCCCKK
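Test system: HEK293 cells stably carrying human TRPML3-YFP; Doses: single dose, 3 µM final nominal compound, 0.3% DMSO final; Schedule: dye loading 1 h 37 °C then 30 min ambient, 125 s read; Technique: Fluo-8 calcium fluorescence; Benchmarks: high control carbachol 87 µM, low control DMSO.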
LANA-H2B inh: blocks KSHV LANA binding to histone H2A/H2B. 0.6% of 320,000 active. cell-free LANA-H2A/H2B peptide, fluorescence polarization. inhibition, % (no concentration beside the values). AID 2629. Q9QR71; in the data active = inhibition mostly above about 10%, no sharp cut-off; inactive = mostly below about 6.7%
TRPN1 ag: zebrafish TRPN1 (NompC) channel agonism. HEK293 zebrafish TRPN1-YFP, Fluo-8 calcium fluorescence; 100% = response to 87 µM carbachol. activation, % at 3 µM. 0.18% of 220,000 active;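 active = activation above its plate's cutoff, the mean activation of test wells on that plate plus 3 SD, cut at about 19% in these data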;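 also: 0% = DMSO alone and 100% = 87 µM carbachol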
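Material: zebrafish TRPN1-YFP in HEK293 cells. Doses: one dose of 3 µM, 0.3% DMSO. Incubation: dye 1 h 37 °C plus 30 min RT. Measured by: intracellular calcium fluorescence with Fluo-8.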
TAAR1 agonist: human TAAR1 agonism; activation, % at 3 µM; 0.99% of 360,000 active; Q96RJ0; CHO RD-HGA16 TAAR1, Fluo-8 calcium fluorescence; vehicle wells 0%, saturating PEA agonist 100%;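 active = activation above the mean activation of all test compounds in the run plus 3 SD, cut at about 38% in these data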
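Repeats: no replicates (n 1) | Material: CHO-derived RD-HGA16 cells with stable Gα16 and human TAAR1 | Technique: Kinetic Fluo-8 calcium fluorescence | Schedule: 17-24 h seeding, 75 min 37 °C dye, 30 min RT | Evaluation: % activation from peak over basal fluorescence ratio, DMSO-to-PEA scaled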
TAAR1 ag conf: human TAAR1 agonism, confirmed. activation, % at 3 µM. CHO RD-HGA16 TAAR1, Fluo-8 calcium fluorescence; scaled: DMSO 0%, maximal phenethylamine 100%. shares compounds with TAAR1 agonist. 82% of 2,400 active;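 active = activation above a cutoff set at the run's mean compound activation plus 3 SD, cut at about 39% in these data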
Ga16 nonsel ag: nonselective agonist in parental cells, TAAR1 agonist counter-screen; AID 651787; activation, % at 3 µM; shares compounds with TAAR1 agonist; CHO-Ga16 parental, Fluo-8 calcium fluorescence; normalized to maximal ATP response, DMSO zero; 50% of 2,400 active;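 active = activation above the run cutoff, the mean activation over all tested wells plus 3 SD, cut at about 12% in these data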;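 also: 0% = DMSO wells and 100% = maximal ATP response on the peak over basal ratio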
TAAR1 desens: counter-screen for human TAAR1 agonists: agonists that desensitize TAAR1; shares compounds with TAAR1 agonist; CHO RD-HGA16 hTAAR1, Fluo-8 calcium, beta-PEA response inhibition; inhibition, % at 3 µM; 46% of 2,400 active; AID 651951;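 active = inhibition above the run cutoff, the mean inhibition of all test compounds plus 3 SD, cut at about 49% in these data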;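 also: beta-PEA stimulus applied at its EC80; loss of beta-PEA calcium signal after compound pretreatment read as receptor desensitization; 0% = DMSO with beta-PEA at EC80 and 100% = DMSO alone without agonist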
Ga16 antag count: counter-screen for TAAR1 agonists: nonselective Ga16 antagonists. inhibition, % at 3 µM. AID 651952. 39% of 2,400 active. CHO-Ga16 ATP-induced calcium, Fluo-8 fluorescence. shares compounds with TAAR1 agonist;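 active = inhibition above the plate's mean compound inhibition plus 3 SD, computed per plate, cut at about 22% in these data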;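 also: 0% = EC80 ATP with DMSO and 100% = DMSO wells without ATP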
The depositor's hits bear a star; nt = not tested or not shown.

SMILES	TAAR1 antag	GPR7 antagonist	TRPML3 agonist	LANA-H2B inh	TRPN1 ag	TAAR1 agonist	TAAR1 ag conf	Ga16 nonsel ag	TAAR1 desens	Ga16 antag count
Cc1ccc(CCNC(=O)C2CCN(S(=O)(=O)c3cccc4nsnc34)CC2)cc1	56*	-1	1	3	0	77*	1	4	16	19
COc1cc(CNCCc2ccccc2F)ccc1OCc1ccc(Cl)nc1	36	-1	2	9	1	73*	77*	10	57*	20
CCN(CC)c1ccc(/C=N/NC(=O)Cc2nnc(NC(=O)Nc3ccccc3)s2)cc1	21	-19	0	-1	-1	57*	50*	0	36	11
NCC1C2CCC(O2)C1CO (centres undefined)	-16	nt	nt	nt	nt	1	nt	nt	nt	nt
CC(C)CC(C(=O)NCC1CCCO1)N(C(=O)Cn1nnc(-c2ccc(F)cc2)n1)c1cccc(C(F)(F)F)c1 (centres undefined)	-12	-6	0	0	1	6	nt	nt	nt	nt
Nc1cccc2cccc([N+](=O)[O-])c12	-10	nt	nt	nt	nt	9	nt	nt	nt	nt
C[C@H]1CN([C@@H](C)CO)C(=O)c2cc(Br)cnc2O[C@H]1CN(C)C(=O)c1ccc2c(c1)OCO2	-7	nt	nt	nt	nt	6	nt	nt	nt	nt
Cc1cc(C)c2nc(N3CCN(C)CC3)c(C#N)cc2c1	-27	-9	1	-3	1	49*	54*	2	20	11
O=C(NCCc1ccccc1)C(=O)NCC1CCCN1S(=O)(=O)c1ccccc1 (centres undefined)	76*	nt	nt	-5	nt	59*	85*	11	80*	38*
CC(C)(C)S(=O)N1C[C@@H]2CC(=O)C(c3ccccc3)=C2[C@H]1CCO (some centres undefined)	-20	nt	nt	nt	nt	3	nt	nt	nt	nt
Cc1cccc(C2=CC(=O)CC(C)(C)C2=O)c1	-9	nt	nt	nt	nt	5	nt	nt	nt	nt
CC1CCCN(C(=O)/C(=C/c2ccco2)NC(=O)c2ccccc2)C1 (centres undefined)	-5	3	nt	-2	nt	22	nt	nt	nt	nt
COc1ccc(C(=O)CC(=O)C(=O)NCCc2cccc(C)c2)cc1	80*	1	1	-2	1	84*	94*	2	84*	0
CC(Oc1ccc(Br)cc1)C(=O)Nc1ccc(S(=O)(=O)NC2=NCCCCC2)cc1 (centres undefined)	72*	nt	nt	nt	nt	95*	119*	78*	81*	47*
O=C(c1cc(-c2ccccc2)on1)N1CCc2ccccc2C1	-1	1	0	-2	-1	48*	12	3	2	11
O=S(=O)(Nc1cccnc1)c1ccc(C2CCCCC2)cc1	24	3	3	-1	5	56*	71*	28*	48	31*
CCCN1C2CCCC1CC(NC(=O)c1ccccc1Br)C2 (centres undefined)	-16	1	nt	3	nt	1	nt	nt	nt	nt
Cn1c2ccccc2c(=O)c2ccc(NCCc3cccs3)cc21	63*	nt	nt	-6	nt	49*	55*	5	51*	32*
O=C(Nc1ccccc1F)N1CCc2ccccc2C1	-18	-8	nt	1	nt	50*	40*	1	11	7
N#Cc1c(N)sc2c1CCN(CCc1ccccc1)C2	44	-11	1	3	-1	79*	84*	2	64*	1
CCOC(=O)C(NCCc1ccccc1F)(NC(C)=O)C(F)(F)F (centres undefined)	51*	-12	1	2	1	72*	101*	1	88*	0
COc1ccc(C(CCN2CCCCC2)c2c(OC)cc(OC)c3c(-c4ccccc4)cc(=O)oc23)cc1 (centres undefined)	32	nt	nt	1	nt	68*	66*	42*	53*	48*
CCOc1ccc(C(=O)Nc2ccc3c(c2)C(=O)NC3=O)cc1	2	-10	nt	-1	nt	1	nt	nt	nt	nt
CC(C)Oc1ccc(C(CCNCc2ccc(O)cc2)c2ccccc2)cc1 (centres undefined)	36	26	nt	2	nt	70*	57*	29*	40	35*
CC(=O)c1ccc2c3c(cccc13)C(=O)N(c1c(C)nn(C)c1C)C2=O	1	-10	1	5	0	3	nt	nt	nt	nt
SMILES	TAAR1 antag	GPR7 antagonist	TRPML3 agonist	LANA-H2B inh	TRPN1 ag	TAAR1 agonist	TAAR1 ag conf	Ga16 nonsel ag	TAAR1 desens	Ga16 antag count
COc1ccc(-c2nn(CCC#N)cc2C(=O)Nc2cccc(C(=O)O)c2)cc1OC	-21	-12	nt	-1	nt	6	nt	nt	nt	nt
O=C(NCc1ccccc1)[C@@H]1CCCN1C(=O)[C@H]1CCCN1C(=O)N1CCCCC1	-3	nt	nt	nt	nt	0	nt	nt	nt	nt
COc1ccc(C(=O)NC(=S)NNC(=O)c2ccccc2O)cc1	33	-2	nt	-2	nt	80*	57*	55*	22	27*
COC(=O)C1=C(C)N(Cc2ccccc2C(F)(F)F)C(=NCc2ccc3c(c2)OCO3)NC1c1ccccc1C(F)(F)F (centres undefined)	-50	nt	nt	nt	nt	1	nt	nt	nt	nt
Nc1nc(N)c(N=O)c(Nc2cccc(Cl)c2)n1	-16	nt	nt	nt	nt	68*	128*	48*	53*	-5
CCc1ccccc1NC(=O)C1=CC(c2ccc(OC)c(OC)c2)=NS(=O)(=O)N1C	-12	1	nt	-2	nt	1	nt	nt	nt	nt
CCOC(=O)c1c(C)[nH]c(C)c1C(=O)CSc1nc2ccccc2n1CCC#N	14	-10	0	-2	0	0	nt	nt	nt	nt
CCc1cc(=O)oc2c3c(cc(OCC(=O)NCCN4CCOCC4)c12)OC(C)(C)CC3	-2	-9	nt	3	nt	0	nt	nt	nt	nt
c1ccc(Nc2nnc(-c3ccc4c(c3)OCO4)o2)cc1	-26	nt	nt	nt	nt	1	nt	nt	nt	nt
COC(=O)CCCCCCCCC(=O)Nc1nc2ccccc2s1	2	4	0	2	0	50*	76*	37*	18	5
COc1ccc(-c2cc(C(F)(F)F)n3nc(C(=O)Nc4cc(C)on4)cc3n2)cc1OC	-12	-3	1	0	1	6	nt	nt	nt	nt
COc1ccc2nc(C)cc(N/N=C/c3cccc(OC)c3O)c2c1	-8	-14	nt	-1	nt	0	nt	nt	nt	nt
